From PubChem
Fibroblast inh: antiproliferative effect on LL 47 fibroblasts – human, LL 47 cells, CellTiter-Glo luminescence, primary screen; actives 1.1% (n = 85,000); AID 719, 2007; viability, % at 10 µM; LL 47 human lung fibroblast viability, ATP luminescence; stronger effect = lower value;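 active means viability at or below 50% in the single dose screen; inactive means viability above 50%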;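 further: compound exposure lasted 72 h before the ATP readout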
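Material: human lung fibroblast line LL 47, low passage; Evaluation: viability percentage against median untreated-cell control; Buffer or medium: 15% FBS in IMEM; Incubation: 72 h compound exposure at 37 °C after overnight plating; Dosing: 0.1% DMSO in all compound wells; Measured by: CellTiter-Glo luminescence.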
ERb coact inh: inhibitors of ERβ-SRC1 coactivator interaction, primary screen, biochemical, TR-FRET, ERβ LBD, SRC-1 peptide. TR-FRET ER-beta LBD / SRC1-Cy5 peptide binding; receptor agonist-loaded with 1 µM estradiol. actives 1.3% (n = 86,000). inhibition, % at 25.6 µM;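 active means compounds whose percent inhibition of the receptor-coactivator binding signal exceeds about 50% in the single-dose screen, limit read from the data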
HUVEC prolif 384: inhibitors of HUVEC proliferation, primary screen, cell-based, 384-well. actives 1.1% (n = 86,000). CellTiter-Glo luminescence, 72 h; stronger effect = lower value. viability, % at 10 µM (by protocol);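 active means viability at or below 30%; inactive means viability above 30%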
ERa SRC1 pot: enhancers of ERα–SRC-1 coactivator binding, primary screen, biochemical, TR-FRET, ERα LBD, low estradiol. Estrogen receptor (Homo sapiens), P03372. TR-FRET ERalpha-LBD/SRC-Cy5 coactivator binding, 2 h; 100 = basal binding, no effect. actives 1.3% (n = 86,000). coactivator binding (% of control), % at 25.6 µM; in the data active means activity above about 200%;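 further: binding measured in presence of low estradiol as agonist stimulus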
Target sequence (P03372 whole entry, looked up, the tested form may be a part): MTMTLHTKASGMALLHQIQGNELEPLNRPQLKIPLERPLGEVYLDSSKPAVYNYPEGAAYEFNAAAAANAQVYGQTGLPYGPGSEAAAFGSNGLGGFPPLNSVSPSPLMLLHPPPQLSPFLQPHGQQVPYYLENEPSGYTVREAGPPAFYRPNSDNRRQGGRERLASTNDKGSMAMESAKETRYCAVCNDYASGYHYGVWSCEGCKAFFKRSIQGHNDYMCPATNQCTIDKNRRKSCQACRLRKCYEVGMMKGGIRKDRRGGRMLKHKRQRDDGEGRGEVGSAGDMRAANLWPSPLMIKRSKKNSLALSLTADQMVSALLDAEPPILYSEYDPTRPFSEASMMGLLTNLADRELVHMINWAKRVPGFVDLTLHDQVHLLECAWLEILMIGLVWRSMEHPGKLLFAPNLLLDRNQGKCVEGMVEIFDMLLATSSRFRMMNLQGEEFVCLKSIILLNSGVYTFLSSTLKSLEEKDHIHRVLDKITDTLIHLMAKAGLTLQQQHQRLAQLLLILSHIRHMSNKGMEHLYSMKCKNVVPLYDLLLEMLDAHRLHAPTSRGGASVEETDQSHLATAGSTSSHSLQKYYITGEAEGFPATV
H69AR growth 86K: proliferation blockers of H69AR lung cancer cells, primary screen, cell-based, human, 86K library | H69AR lung tumor viability, ATP luminescence, 72 h; stronger effect = lower value | viability, % at 10 µM | actives 6% (n = 85,000);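 active means viability at or below 40%; inactive means viability above 40%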;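 further: multidrug resistant small cell line overexpressing MRP-1 efflux transporter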
ERa SRC1 inh: ERα–SRC-1 coactivator interaction inhibitors, primary screen, biochemical, TR-FRET, ERα LBD, estradiol-bound | Estrogen receptor (Homo sapiens), P03372 | inhibition, % at 25.6 µM | AID 629, 2007 | actives 1.7% (n = 86,000) | TR-FRET ER-alpha LBD / SRC-1 peptide; in the data active means inhibition above about 50%
Large screens that a line does not name were inactive; [ ] = remark or other dose. Compounds with a hit are over-represented: about 9.2% of the library has one in this group of screens.

CN1C(=O)N(C)C2(c3ccccc3)N(C)C(=O)NC12c1ccccc1 (configuration not stated)	none
CCCCCC(=O)O[C@]1(C(C)=O)CC[C@H]2[C@@H]3CCC4=CC(=O)CC[C@]4(C)[C@H]3CC[C@@]21C	H69AR growth 86K 4.8
O=C(CN1CCN(S(=O)(=O)c2cc(Cl)ccc2Cl)CC1)Nc1ccc2c(c1)OCCO2	H69AR growth 86K 35
CCC(C(=O)O/N=C(\N)c1cccc(C)c1)c1ccccc1 (configuration not stated)	H69AR growth 86K 7.9
CCN=c1scc(-c2ccco2)n1/N=C/c1ccc(O)cc1	H69AR growth 86K 39.6
CCOc1ccccc1NC(=O)/C=C/C(N)=O	H69AR growth 86K 1.3
Cn1cc(SCC(N)=O)c2ccccc21	none
CCOc1ccc(S(=O)(=O)Nc2cccc(Cl)c2)cc1	H69AR growth 86K 10 (no result: Fibroblast inh)
c1ccc(Cn2nnnc2C(c2cccs2)N2CCCCCC2)cc1 (configuration not stated)	H69AR growth 86K 22
CN(C)S(=O)(=O)c1ccc2nc(NC(=O)c3cccnc3)sc2c1	none
O=C(Cn1c(=O)oc2cc(S(=O)(=O)N3CCCC3)ccc21)Nc1cccc(C(F)(F)F)c1	ERa SRC1 pot 234[fluorescence artefact?], H69AR growth 86K 38, ERa SRC1 inh 60[fluorescence artefact?]
COC(=O)c1c(C)n(-c2ccc(C)cc2)c2ccc(O)cc12	HUVEC prolif 384 27, H69AR growth 86K 23
CCCCOc1ccc(C2(C)CC(=O)NC2=O)cc1 (configuration not stated)	none
COc1ccc(C2=NN(C(=O)CSc3cn(C)c4ccccc34)C(c3ccc(OC)cc3)C2)cc1 (configuration not stated)	ERa SRC1 pot 639[fluorescence artefact?]
CCOc1ccc(-c2nnn(CC(=O)c3ccc4c(c3)OCCO4)n2)cc1OCC	ERa SRC1 pot 385.5[fluorescence artefact?]
CCOCCOCCC(C(=O)OCC)P(=O)(c1ccccc1)c1ccccc1 (configuration not stated)	none
Cc1ccc(C(C(=O)NC(C)(C)C)N(Cc2cccs2)C(=O)c2csnn2)cc1 (configuration not stated)	ERa SRC1 inh 59.7
CCn1c(SCC(=O)N2CCC(C(N)=O)(N3CCCCC3)CC2)nc2ccccc2c1=O	H69AR growth 86K 9.0
C#CCN(C#N)c1nc(NCC)nc(NC(C)C)n1	none
CCOC(=O)c1nc(Nc2ccc(C(=O)O)cc2)c2ccccc2n1	none
CCN1C(=O)C(C)S/C1=N\S(=O)(=O)c1ccc(Cl)s1 (configuration not stated)	none
Cc1cc(C)n(CC(O)Cn2c3ccc(Br)cc3c3cc(Br)ccc32)c(=O)n1 (configuration not stated)	HUVEC prolif 384 21
CCc1nnc(NC(=O)c2ccc(S(=O)(=O)N(CC)Cc3ccccc3)cc2)o1	H69AR growth 86K 21
O=C1C(=O)N(CCCn2ccnc2)C(c2cccnc2)/C1=C(/O)c1ccc(Cl)cc1 (configuration not stated)	none
Cc1c(Cl)cccc1N(CC(=O)NC1CCCCC1)S(C)(=O)=O	none
O=C(Nc1ccc(F)cc1)N(Cc1ccco1)Cc1cc2cc3c(cc2[nH]c1=O)OCO3	H69AR growth 86K 31.2
CCCCOCCCn1c(-c2ccco2)nc2nc3ccccc3nc21	none
C=CCN1C(=O)CSc2ccc(C(=O)NCCC3=CCCCC3)cc21	none
Cc1cccc(NC(=O)c2c(O)c3cccc4c3n(c2=O)CC4)c1	ERa SRC1 pot 217[fluorescence artefact?]
CCOC(=O)c1cccc(NC(=O)Cn2cnc3c2c(=O)n(C)c(=O)n3C)c1	none
COc1ccc2c(c1)c(CCN1C(=O)c3ccccc3C1=O)cn2C(=O)c1ccco1	HUVEC prolif 384 26
O=C(Cn1ncc2c(=O)oc3ccccc3c21)N(Cc1ccco1)C1CCCCC1	none
CCC1CCCCN1C(=O)c1c[nH]c2ccc(S(=O)(=O)N(C)c3ccc(Cl)cc3)cc2c1=O (configuration not stated)	ERa SRC1 inh 58[fluorescence artefact?]
COc1ccc(C(c2nnnn2CCc2ccccc2)N2CCN(C3CCCC3)CC2)cc1OC (configuration not stated)	ERb coact inh 93[fluorescence artefact?]
Cc1ccc(CSc2nnc(-c3ccncc3)n2CC2CCCO2)cc1 (configuration not stated)	none
Cc1nc([N+](=O)[O-])c(Br)n1CC(=O)c1ccc(Cl)cc1	H69AR growth 86K 1.2
c1cncc(-c2nn3c(-c4ccncc4)nnc3s2)c1	none
Cc1ccc(C(=O)c2c(C)oc3c2C(=O)C(=O)c2ccccc2-3)cc1	Fibroblast inh 2.1, H69AR growth 86K 1.0
O=c1c2c3c(sc2nc2sc(C4CC4)nn12)CCCC3	ERa SRC1 pot 234.2
O=S(=O)(c1ccc2c(c1)C(=NO)c1cc(S(=O)(=O)N3CCCCC3)ccc1-2)N1CCCCC1	Fibroblast inh 1.6, HUVEC prolif 384 1.6, H69AR growth 86K 0.4
CC1C(=O)CC(c2ccccc2)N(C)C1c1ccccc1 (configuration not stated)	none
COc1ccccc1NC(=O)CN1CCN(C2c3ccccc3-c3ccccc32)CC1	H69AR growth 86K 38
CN1C(=O)c2cccc(NC(=O)Cc3ccccc3)c2C1=O	none
CCOC(=O)Cc1csc(NC(=O)CCS(=O)(=O)Cc2ccccc2)n1	none
CCOc1ccc(C2=Nn3c(nnc3-c3cccnc3)SC2)cc1	none
O=C(Nc1nnc(-c2ccccc2Cl)o1)c1nc2ccccc2s1	H69AR growth 86K 28.3
Cc1ccc(/C(N)=N/OC(=O)Oc2ccccc2)cc1	none
COc1ccc(N=c2ssnc2Cl)cc1	H69AR growth 86K 1.3
O=C(Nc1nc2ccc(S(=O)(=O)N3CCCC3)cc2s1)c1cccs1	H69AR growth 86K 36
CCOC(=O)C(C(=O)Nc1ccc(C)cc1)C1CCCCC1 (configuration not stated)	H69AR growth 86K 23
CCC(C)Sc1nc2ccccc2n1CC(=O)O (configuration not stated)	none
COC(=O)CSc1nnc([C@H](Cc2ccccc2)NC(=O)OC(C)(C)C)o1	none
O=C(NC1CCCCCC1)C1CC(=O)N(Cc2ccccc2)C1 (configuration not stated)	none
O=C(Cn1c(=O)n(Cc2ccco2)c(=O)c2c3c(sc21)CCCCC3)c1ccccc1	ERa SRC1 inh 66
O=C1NC(Cc2c[nH]c3ccccc23)C(=O)N1CCOc1ccccc1 (configuration not stated)	none
CCOC(=O)c1cc2c(C(F)(F)F)cc(-c3cccnc3)nc2o1	none
N#CC1(c2ccccc2)CCC(=NO)CC1 (configuration not stated)	none
c1cc2c3c(cccc3c1)NC1(CCCCCC1)N2	HUVEC prolif 384 5.5
